Source: ChEMBL document CHEMBL4334444, “Studies of Jatrogossone A as a Reactive Oxygen Species Inducer in Cancer Cellular Models” (J Nat Prod, 2019)
Values belong to the compound of their own block, whether it stands above or below them. The source made the active and inactive calls. The rule behind the calls is not given here.

Columns and labels:
KOPN-8 [1] = experiment: Induction of apoptosis in human KOPN8 cells assessed as increase in caspase 3/7 activity incubated for 24 hrs by caspase3/7 reagent based ApoTox-Glo triplex assay; assay type: functional, cell-based
Procedure, shortened: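 ApoTox-Glo Triplex assay in KOPN-8 or U2OS cells. Cells were incubated 12 h at 37 °C, then treated 24 h across 100–0.15 μM. Viability (GF-AFC, 400Ex/505Em) and cytotoxicity (bis-AAF-R110, 485Ex/520Em) were read after 30 min at 37 °C. Caspase-Glo 3/7 luminescence was then read after 0.5 h at room temperature. Values are mean ± SEM of three independent experiments.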

PBMC [2] = experiment: Cytotoxicity against human PBMC cells assessed as cell viability at >100 uM by CellTiter-Glo assay; assay type: cell-based
Procedure, shortened: (§1)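 CellTiter-Glo luminescent viability readout. Cells kept at 37 °C under 5% CO2. HMEC primary cells grown in basal medium with growth kit; leukemia lines and murine BCR-ABL (WT, Bax/Bak DKO) cultured per earlier description. Positive controls: staurosporine 25 μM, gambogic acid 10 μM, a toxic quinoline. At least two biological replicates in technical triplicate; luminescence normalized to untreated controls; EC50 computed.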

[3] = Stability in CH3CN assessed as micheal adduct formation by measuring intact compound incubated for 16 hrs in presence of NAC by NMR analysis; assay type: physicochemical
[4] = Half life in human liver microsomes; assay type: ADME, Microsome
KOPN-8 [5] = experiment: Cytotoxicity against human KOPN8 cells assessed as cell viability at 0.95 to 125 uM after 72 hrs in presence of pan caspase inhibitor, Z-VAD-FMK by CellTiter-Glo assay; assay type: functional, cell-based
B-ALL [6] = experiment: Cytotoxicity against BCR-ABL p185-positive mouse B-ALL cells overexpressing human MCL-1 assessed as inhibition of cell viability after 24 hrs by AnnexinV-FITC/propidium iodide staining based flow cytometric analysis; assay type: functional
KOPN-8 [7] = experiment: Cell cycle arrest in human KOPN8 cells assessed as decrease in accumulation at G1/G0 phase at 10 uM incubated for 24 hrs by propidium iodide staining based flow cytometric analysis relative to control; assay type: functional; settings: KOPN-8, 24 h
Procedure, shortened: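 KOPN-8 plated at 1.00 × 10^6 cells/plate, held 12 h at 37 °C, treated 24 h at 10 μM; DMSO vehicle and 2 μM staurosporine as controls. Cells fixed in cold methanol, RNase-treated, stained with PI (50 μg/mL); cell-cycle distribution by flow cytometry.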

KOPN-8 [8] = experiment: Induction of apoptosis in human KOPN8 cells assessed as increase in cleaved PARP 1 level at 1 to 100 uM after 24 hrs by Western blot analysis; assay type: functional, cell-based
Procedure, shortened: (§2)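 Western blot of KOPN-8 and MCF-7 lysates made in RIPA-type buffer (Tris pH 7.5, Triton X-100, deoxycholate, SDS) with protease and phosphatase inhibitors. 30 μg protein per lane was run on 4–12% Bis-Tris SDS-PAGE and transferred to nitrocellulose. Blots were probed for cleaved caspase-7 and PARP-1 and detected with IR-dye secondaries. Menadione served as positive control: 10 μM in KOPN-8, 30 μM in MCF-7. Blots are representative of three independent experiments.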

BJ = experiment: Cytotoxicity against human BJ cells assessed as cell viability at >100 uM by CellTiter-Glo assay; assay type: cell-based; procedure, shortened: as §1
B-ALL [9] = experiment: Cytotoxicity against BCR-ABL positive p185-positive mouse B-ALL cells expressing human BCL-W assessed as inhibition of cell viability after 24 hrs by AnnexinV-FITC/propidium iodide staining based flow cytometric analysis; assay type: functional
B-ALL [10] = experiment: Antiproliferative activity against mouse B-ALL cells expressing wild type BCR-ABL assessed as reduction in cell viability at 1 to 10 uM by CellTiter-Glo assay; assay type: functional, cell-based; procedure, shortened: as §1
[11] = Stability in CH3CN assessed as micheal adduct formation by measuring intact compound incubated for 16 hrs in presence of glutathione by NMR analysis; assay type: physicochemical
KOPN-8 [12] = experiment: Decrease in cell viability in human KOPN8 cells incubated for 24 hrs by GF-AFC reagent based ApoTox-Glo triplex assay; assay type: functional
Procedure, shortened: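 ApoTox-Glo Triplex: cells held 12 h at 37 °C, then treated 24 h (100−0.15 μM). Viability/cytotoxicity reagent added, shaken, 30 min at 37 °C; viability read as GF-AFC fluorescence at 400Ex/505Em. Caspase-Glo 3/7 then added, 0.5 h at room temperature, luminescence read. Mean ± SEM of three independent experiments.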

[13] = Stability in CH3CN assessed as micheal adduct formation by measuring intact compound incubated for 16 hrs in presence of NAC by LC-MS analysis; assay type: physicochemical
SEM cells = experiment: Antiproliferative activity against human SEM cells assessed as reduction in cell viability at 0.1 to 250 uM by CellTiter-Glo assay; assay type: functional, cell-based; procedure, shortened: as §1
MCF7 [14] = experiment: Upregulation of Trx expression in human MCF7 at 10 uM after 3 to 6 hrs by Western blot analysis; assay type: functional, cell-based
Procedure, shortened: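 Western blot of KOPN-8 or MCF-7 lysates, 30 μg protein per lane on 4–12% Bis-Tris SDS-PAGE and transferred to nitrocellulose. Blots were probed with an oxidative stress defense antibody cocktail (catalase, SOD1, Trx, smooth muscle actin) and tubulin, and detected with IR-dye secondaries on a LI-COR Odyssey.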

KOPN-8 [15] = experiment: Induction of mitochondrial membrane potential loss in human KOPN8 cells at 4 uM after 24 hrs by TMRM staining based flow cytometric analysis; assay type: functional, cell-based
Procedure, shortened: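 TMRM flow cytometry. KOPN-8 (4 × 10^4 or 5 × 10^5 per well) or MCF-7 (2 × 10^4 or 2 × 10^5 per well) were seeded 24 h, then treated 24–48 h. FCCP 10 μM was added 10 min before staining as positive control. Cells were stained with TMRM 100 nM for 0.5 h, then PBS-washed, resuspended in PBS with 1% FBS and analysed by flow cytometry; DAPI flagged compromised cells.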

KOPN-8 [16] = experiment: Induction of apoptosis in human KOPN8 cells assessed as increase in cleaved PARP 1 level at 1 to 10 uM after 3 hrs by Western blot analysis; assay type: functional, cell-based; procedure, shortened: as §2
MCF7 [17] = experiment: Induction of apoptosis in human MCF7 cells assessed as increase in cleaved PARP 1 level at 1 to 10 uM after 3 hrs by Western blot analysis; assay type: functional, cell-based; procedure, shortened: as §2
UoC-B1 = experiment: Antiproliferative activity against human UOCB1 cells assessed as reduction in cell viability at 0.1 to 250 uM by CellTiter-Glo assay; assay type: functional, cell-based; procedure, shortened: as §1
PBMC [18] = experiment: Cytotoxicity against human PBMC cells assessed as reduction in cell viability at 0.1 to 250 uM by CellTiter-Glo assay; assay type: cell-based; procedure, shortened: as §1
SUP-B15 = experiment: Antiproliferative activity against human SUP-B15 cells assessed as reduction in cell viability at 0.1 to 250 uM by CellTiter-Glo assay; assay type: functional, cell-based; procedure, shortened: as §1
KOPN-8 [19] = experiment: Cytotoxicity against human KOPN8 cells assessed as cell viability at 0.75 to 100 uM after 72 hrs in presence of pan caspase inhibitor, Z-VAD-FMK by CellTiter-Glo assay; assay type: functional, cell-based
HepG2 = experiment: Antiproliferative activity against human HepG2 cells assessed as reduction in cell viability at 0.1 to 250 uM by CellTiter-Glo assay; assay type: functional, cell-based; procedure, shortened: as §1

Stability [3]: Stable
half-life [4]: 31 min
Stability [11]: Stable
Stability [13]: Stable
Compound: CC(=O)O[C@H]1/C2=C/[C@@H](C)C(=O)C[C@H]3[C@@H](/C=C(\C)C(=O)[C@H]2C[C@H]1C)C3(C)C
Activity (KOPN-8 [1]): Dose-dependent effect
Activity (PBMC [2]): Non-Toxic
Activity (KOPN-8 [5]): inactive
IC50 (B-ALL [6]): 3.31 µM
inhibition at 10 µM (KOPN-8 [7]): 5%
Activity (KOPN-8 [8]): Active
Activity (BJ): Non-Toxic
IC50 (B-ALL [9]): 14.4 µM
inhibition (B-ALL [10]): Active
inhibition (KOPN-8 [12]): Dose-dependent effect

Compound: CC1=C2CC(C)(C)/C=C/C(=O)/C(C)=C\C3=C[C@H](C)C[C@]3(O2)C1=O [JATROPHONE]
inhibition (SEM cells): Active
Activity (MCF7 [14]): inactive
Activity (KOPN-8 [15]): Active
Activity (KOPN-8 [16]): Active
Activity (MCF7 [17]): Active
inhibition (UoC-B1): Active
Activity (PBMC [18]): Toxic
inhibition (SUP-B15): Active
Activity (KOPN-8 [19]): inactive
inhibition (HepG2): Active
